Results reported in ChEMBL document CHEMBL3763095, “Naphtho[1',2':4,5]imidazo[1,2-a]pyridine-5,6-diones: Synthesis, enzymatic reduction and cytotoxic activity” (Bioorg Med Chem Lett, 2016).
Calls of active or inactive are those of the source. The rule behind the calls is not given here.

Key:
[1] = biological target: NAD(P)H dehydrogenase [quinone] 1 (Homo sapiens) (UniProt P15559); assay: Activity of NQO1 (unknown origin) assessed as O2 uptake at 5 to 15 uM by polarographic analysis in the presence of catalase and 150 to 200 uM NADPH
NAD(P)H dehydrogenase [quinone] 1 (Homo sapiens), sequence (P15559 whole entry): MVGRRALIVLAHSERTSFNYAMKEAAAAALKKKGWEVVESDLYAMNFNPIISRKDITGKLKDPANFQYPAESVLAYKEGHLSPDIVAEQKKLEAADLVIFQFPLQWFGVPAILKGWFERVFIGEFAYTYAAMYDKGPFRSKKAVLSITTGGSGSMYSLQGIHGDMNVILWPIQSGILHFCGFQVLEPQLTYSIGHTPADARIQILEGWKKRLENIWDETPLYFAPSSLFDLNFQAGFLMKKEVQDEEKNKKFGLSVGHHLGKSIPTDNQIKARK

Escherichia coli = assay: Antibacterial activity against Escherichia coli ATCC 25922 after 16 hrs by two-fold microdillution method; type: functional, organism-based
[2] = biological target: NAD(P)H dehydrogenase [quinone] 1 (Homo sapiens) (UniProt P15559); assay: Activity of NQO1 (unknown origin) assessed as reduction of cytochrome c at 5 to 15 uM by spectrophotometric analysis relative to NADPH oxidation rate; set-up: scale not given: the % may be the effect or the level left
Outline: (§1)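 NQO1-catalysed quinone reduction coupled to cytochrome c (50 µM) as the terminal single-electron acceptor.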

[3] = biological target: NAD(P)H dehydrogenase [quinone] 1 (Homo sapiens) (UniProt P15559); assay: Activity of NQO1 (unknown origin) assessed as reduction of cytochrome c at 5 to 15 uM in the presence of superoxide dismutase and 150 to 200 uM of NADPH; outline: as §1
[4] = biological target: NAD(P)H dehydrogenase [quinone] 1 (Homo sapiens) (UniProt P15559); assay: Substrate inhibition of NQO1 (unknown origin) by spectrophotometric analysis in the presence of 12.5 to 200 uM NADPH
Salmonella enterica = assay: Antibacterial activity against Salmonella enterica SL 5676 after 16 hrs by two-fold microdillution method; type: functional, organism-based

## O=C1C(=O)c2c(nc3ccccn23)-c2ccccc21
[1]
  Activity: inactive
Escherichia coli
  Activity: inactive
[2]
  Activity: 180%
[3]
  Activity: inactive
[4]
  inhibition: Active
Salmonella enterica
  Activity: inactive

## COc1ccc2nc3c(n2c1)C(=O)C(=O)c1ccccc1-3
[1]
  Activity: inactive
Escherichia coli
  Activity: inactive
[2]
  Activity: 180%
[3]
  Activity: inactive
[4]
  inhibition: Active
Salmonella enterica
  Activity: inactive

## Cc1ccc2nc3c(n2c1)C(=O)C(=O)c1ccccc1-3
[1]
  Activity: inactive
Escherichia coli
  Activity: inactive
[2]
  Activity: 180%
[3]
  Activity: inactive
Salmonella enterica
  Activity: inactive

## Cc1cccn2c3c(nc12)-c1ccccc1C(=O)C3=O
[1]
  Activity: inactive
Escherichia coli
  Activity: inactive
[2]
  Activity: 180%
[3]
  Activity: inactive
Salmonella enterica
  Activity: inactive

## O=C1C(=O)c2c(nc3ccc4ccccc4n23)-c2ccccc21
[1]
  Activity: inactive
Escherichia coli
  Activity: inactive
[2]
  Activity: 180%
[3]
  Activity: inactive
Salmonella enterica
  Activity: inactive

## Cc1ccn2c3c(nc2c1)-c1ccccc1C(=O)C3=O
[1]
  Activity: inactive
Escherichia coli
  Activity: inactive
[2]
  Activity: 180%
[3]
  Activity: inactive
Salmonella enterica
  Activity: inactive

## O=C1C(=O)c2c(nc3ccc([N+](=O)[O-])cn23)-c2ccccc21
[1]
  Activity: inactive
Escherichia coli
  Activity: inactive
[2]
  Activity: 180%
[3]
  Activity: inactive
Salmonella enterica
  Activity: inactive

## O=C1C(=O)c2c(nc3ccc(C(F)(F)F)cn23)-c2ccccc21
[1]
  Activity: inactive
Escherichia coli
  Activity: inactive
[2]
  Activity: 180%
[3]
  Activity: inactive
Salmonella enterica
  Activity: inactive

## O=C1C(=O)c2c(nc3ccc(F)cn23)-c2ccccc21
[1]
  Activity: inactive
Escherichia coli
  Activity: inactive
[2]
  Activity: 180%
[3]
  Activity: inactive
Salmonella enterica
  Activity: inactive

## O=C1C(=O)c2c(nc3ccccn23)-c2ccc([N+](=O)[O-])cc21
[1]
  Activity: inactive
Escherichia coli
  Activity: inactive
[2]
  Activity: 180%
[3]
  Activity: inactive
Salmonella enterica
  Activity: inactive

## O=C1C(=O)c2c(nc3ccc(Br)cn23)-c2ccccc21
[1]
  Activity: inactive
Escherichia coli
  Activity: inactive
[2]
  Activity: 180%
[3]
  Activity: inactive
Salmonella enterica
  Activity: inactive

## O=C1C(=O)c2c(nc3ccc(Cl)cn23)-c2ccccc21
[1]
  Activity: inactive
Escherichia coli
  Activity: inactive
[2]
  Activity: 180%
[3]
  Activity: inactive
Salmonella enterica
  Activity: inactive

## O=C1C(=O)c2c(nc3ncccn23)-c2ccccc21
[1]
  Activity: inactive
Escherichia coli
  Activity: inactive
[2]
  Activity: 180%
[3]
  Activity: inactive
Salmonella enterica
  Activity: inactive
